Legend:
[1] = test system: BV-2; test: Inhibition of LPS-induced NO production in mouse BV2 cells assessed as reduction in nitrite level pretreated for 24 hrs before LPS treatment for additional 24 hrs by Griess reaction method; format: functional, cell-based
Method in brief: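 BV2 microglia plated and preincubated 24 h, then exposed to LPS 0.3 μg/mL for a further 24 h. Nitrite in the culture supernatant measured by Griess reaction at OD 550 nm against a NaNO2 standard. Curcumin served as positive control. IC50 given as mean ± SD of three independent experiments.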

[2] = test system: HT-29; test: Cytotoxicity against human HT-29 cells by MTT assay; format: functional, cell-based
[3] = test system: A549; test: Cytotoxicity against human A549 cells by MTT assay; format: functional, cell-based
[4] = test system: A2780; test: Cytotoxicity against human A2780 cells by MTT assay; format: functional, cell-based
[5] = Cytotoxicity against human Bel7402 cells by MTT assay; format: functional, cell-based; conditions: Bel-7402
[6] = Cytotoxicity against human BGC823 cells by MTT assay; format: functional, cell-based; conditions: BGC-823
[7] = test system: HepG2; test: Hepatoprotective activity against APAP-induced toxicity in human HepG2 cells assessed as cell survival rate at 10 uM incubated for 48 hrs by MTT assay; format: functional; conditions: HepG2, 48 h, read-out: Survival
Method in brief: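 HepG2 cells grown in DMEM with 10% fetal calf serum and penicillin/streptomycin at 37 °C, 5% CO2, then seeded and incubated overnight. Test sample (10 μM) added together with APAP (final 8 mM) for 48 h. MTT at 0.5 mg/mL for 4 h, formazan dissolved in DMSO, absorbance read at 570 nm. Survival given as % of normal cells; bicyclol (10 μM) positive control; n = 3.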

[8] = Cytotoxicity against mouse BV2 cells assessed as cell viability by MTT assay; format: cell-based, BV-2; conditions: read-out: Activity
Method in brief: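 Murine microglial BV2 cells under the LPS-activation conditions of the NO assay. Viability read by MTT and expressed as a percentage of the LPS-only treatment group. Means ± SD from three independent experiments.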

SMILES	IC50 [1] [µM]	IC50 [2] [µM]	IC50 [3] [µM]	IC50 [4] [µM]	IC50 [5] [µM]	IC50 [6] [µM]	viability at 10 µM [7] [%]	viability [8] [%]
OC[C@H]1O[C@@H](O[C@@H]2OC=C[C@H]3[C@H](O)[C@@H]4O[C@]4(CO)[C@@H]23)[C@H](O)[C@@H](O)[C@@H]1O [CATALPOL]	7.3	> 10	> 10	> 10	> 10	> 10	69.1	86.1
C[C@H]1[C@H]2[C@H](O[C@@H]3O[C@H](COC(=O)/C=C/c4ccccc4)[C@@H](O)[C@H](O)[C@H]3O)OC=C(C(=O)O)[C@H]2C[C@@H]1O		> 10	> 10	> 10	> 10	> 10	65.9	
C[C@]1(O)C[C@@H](O)[C@@H]2C=CO[C@@H](O[C@@H]3O[C@H](CO)[C@@H](O)[C@H](O)[C@H]3O)[C@@H]21		> 10	> 10	> 10	> 10	> 10	69.9	
OC[C@H]1O[C@H](OC[C@H]2O[C@@H](O[C@@H]3OC=C[C@H]4[C@H](O)[C@@H]5O[C@]5(CO)[C@@H]34)[C@H](O)[C@@H](O)[C@@H]2O)[C@H](O)[C@@H](O)[C@H]1O		> 10	> 10	> 10	> 10	> 10		
OCC1=C[C@@H](O)[C@]2(O[C@@H]3O[C@H](CO)[C@@H](O)[C@H](O)[C@H]3O[C@H]3O[C@@H](CO)[C@H](O)[C@@H](O)[C@@H]3O)C=CO[C@@H](O[C@@H]3O[C@H](CO)[C@@H](O)[C@H](O)[C@H]3O)[C@H]12		> 10	> 10	> 10	> 10	> 10		
OCC1=C[C@@H](O)[C@@H]2C=CO[C@@H](O[C@@H]3O[C@H](CO)[C@@H](O)[C@H](O)[C@H]3O)[C@H]12 [AUCUBIN]		> 10	> 10	> 10	> 10	> 10		
C[C@]1(O)[C@H](O)C=C2C=CO[C@@H](O[C@@H]3O[C@H](CO)[C@@H](O)[C@H](O)[C@H]3O)[C@@H]21		> 10	> 10	> 10	> 10	> 10		
COC(=O)c1cc(OC)c2c(c1-c1c(CO)cc(OC)c3c1OCO3)OCO2 [BICYCLOL]							66.5	
COc1cc(/C=C/C(=O)CC(=O)/C=C/c2ccc(O)c(OC)c2)ccc1O [CURCUMIN]	0.52							93.4
O=C(O[C@H]1[C@@H]2C=CO[C@@H](O[C@@H]3O[C@H](CO)[C@@H](O)[C@H](O)[C@H]3O)[C@@H]2[C@@]2(CO)O[C@@H]12)c1ccc(O)cc1 [CATALPOSIDE]		> 10	> 10	> 10	> 10	> 10		
C[C@]1(O)CCC2=CCO[C@@H](O[C@@H]3O[C@H](CO)[C@@H](O)[C@H](O)[C@H]3O)[C@@H]21		> 10	> 10	> 10	> 10	> 10		
COc1cc(/C=C/C(=O)O[C@H]2[C@@H]3C=CO[C@@H](O[C@@H]4O[C@H](CO)[C@@H](O)[C@H](O)[C@H]4O)[C@@H]3[C@@]3(CO)O[C@@H]23)ccc1O		> 10	> 10	> 10	> 10	> 10		
C[C@]1(O)C[C@@H](O)[C@@H]2C[C@@H](O[C@H]3C[C@@](C)(O)[C@@H]4[C@@H](O[C@H]5O[C@@H](CO)[C@H](O)[C@@H](O)[C@@H]5O)OC=C[C@@H]43)O[C@@H](O[C@H]3O[C@@H](CO)[C@H](O)[C@@H](O)[C@@H]3O)[C@@H]21		> 10	> 10	> 10	> 10	> 10		
OC[C@H]1O[C@@H](O[C@@H]2OC=C[C@H]3[C@H](O[C@@H]4O[C@H](CO)[C@@H](O)[C@H](O)[C@H]4O)[C@@H]4O[C@]4(CO)[C@@H]23)[C@H](O)[C@@H](O)[C@@H]1O		> 10	> 10	> 10	> 10	> 10		
C[C@@]1(O)[C@@H]2C(=C[C@H]1O[C@@H]1O[C@H](C(=O)O)[C@@H](O)[C@H](O)[C@H]1O)C=CO[C@H]2O[C@@H]1O[C@H](CO)[C@@H](O)[C@H](O)[C@H]1O		> 10	> 10	> 10	> 10	> 10		
C[C@]1(O)C[C@@H](O)[C@@H]2C[C@H](O[C@H]3C[C@@](C)(O)[C@@H]4[C@@H](O[C@H]5O[C@@H](CO)[C@H](O)[C@@H](O)[C@@H]5O)OC=C[C@@H]43)O[C@@H](O[C@H]3O[C@@H](CO)[C@H](O)[C@@H](O)[C@@H]3O)[C@@H]21		> 10	> 10	> 10	> 10	> 10		
C[C@]1(O)C=CC2=CCO[C@@H](O[C@@H]3O[C@H](CO)[C@@H](O)[C@H](O)[C@H]3O)[C@@H]21		> 10	> 10	> 10	> 10	> 10		
OCC1=C[C@@H](O)[C@]2(O[C@@H]3O[C@H](CO)[C@@H](O)[C@H](O)[C@H]3O)C=CO[C@@H](O[C@@H]3O[C@H](CO)[C@@H](O)[C@H](O)[C@H]3O)[C@H]12		> 10	> 10	> 10	> 10	> 10		
CC(/C=C/[C@@]1(O)C(C)(C)CCC[C@@]1(C)O[C@@H]1O[C@H](C)[C@@H](O)[C@H](O)[C@H]1O)=C\C(=O)O[C@@H]1C[C@](C)(O)[C@H]2[C@H](O[C@@H]3O[C@H](CO)[C@@H](O)[C@H](O)[C@H]3O)OC=C[C@H]21		> 10	> 10	> 10	> 10	> 10		
C[C@]1(O)C[C@@H](O[C@@H]2O[C@H](CO)[C@@H](O)[C@H](O)[C@H]2O)[C@@H]2C=CO[C@@H](O[C@@H]3O[C@H](CO)[C@@H](O)[C@H](O)[C@H]3O)[C@@H]21		> 10	> 10	> 10	> 10	> 10		
C[C@]1(O)C[C@@H](O)[C@]2(O)C=CO[C@@H](O[C@@H]3O[C@H](CO)[C@@H](O)[C@H](O)[C@H]3O)[C@@H]21		> 10	> 10	> 10	> 10	> 10		
C[C@]1(O)C[C@@H](O)[C@@H]2C=CO[C@@H](O[C@@H]3O[C@H](CO)[C@@H](O)[C@H](O[C@@H]4C[C@@H]5[C@H]([C@H](O[C@@H]6O[C@H](CO)[C@@H](O)[C@H](O)[C@H]6O)O4)[C@@](C)(O)C[C@H]5O)[C@H]3O)[C@@H]21		> 10	> 10	> 10	> 10	> 10		
CC(/C=C/[C@@]1(O)C(C)(C)CCC[C@@]1(C)O)=C\C(=O)O[C@H]1[C@H](O[C@@H]2OC=C[C@H]3[C@H](O)[C@@H]4O[C@]4(CO)[C@@H]23)O[C@H](CO)[C@@H](O)[C@@H]1O	2.5	> 10	> 10	> 10	> 10	> 10		91.7
OCC1=C[C@@H](O)[C@]2(O[C@@H]3O[C@H](CO)[C@@H](O)[C@H](O)[C@H]3O[C@H]3O[C@@H](CO)[C@H](O)[C@@H](O)[C@@H]3O[C@@H]3O[C@H](CO)[C@@H](O)[C@H](O)[C@H]3O)C=CO[C@@H](O[C@@H]3O[C@H](CO)[C@@H](O)[C@H](O)[C@H]3O)[C@H]12		> 10	> 10	> 10	> 10	> 10	64	
CC(/C=C/[C@@]1(O)C(C)(C)CCC[C@@]1(C)O)=C\C(=O)O[C@@H]1C[C@](C)(O)[C@H]2[C@H](O[C@@H]3O[C@H](CO)[C@@H](O)[C@H](O)[C@H]3O)OC=C[C@H]21 [REHMAGLUTOSIDE F]		> 10	> 10	> 10	> 10	> 10	63.4	
